Entries after “also recorded” stand apart in the source; their conditions may differ. Starred links: 1 amine or outer side, 2 acyl side, 3 side chain; linkers in the order of their positions; H or OH if unused. Non-standard residues stand in square brackets, D forms with d. Residues, ends and D or L forms follow the SMILES beside them. *: point of attachment. X2 = COc1ccc([N+]2=NC(C#N)=NN(c3ccc(-c4cn(CCCC[C@H](N[*:1])C(=O)[*:2])nn4)cc3)[B-]2(F)F)cc1; Octanoyl = CCCCCCCC(=O)*; Dap = NC[C@H](N)C(=O)O
Legend:
[1] = Photophysical properties; assay type: physicochemical; details: in DMSO; for λabs (absorption maximum): UV-Vis spectrophotometer; for ΦF (fluorescence quantum yield): comparative method, [Ru(bpy)3][PF6]2 as relative standard
Procedure, shortened: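 Measurements were made in DMSO. UV-Vis absorption and excitation/emission spectra were recorded. Molar extinction coefficient was taken from the slope of absorbance versus concentration over seven solutions of known concentration. Fluorescence quantum yield was determined by the comparative method against the [Ru(bpy)3][PF6]2 standard.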

[2] = target: GHSR-1a (Homo sapiens, UniProt Q92847); test: Radioligand competitive binding assay, GHSR-1a
Sequence of GHSR-1a (Q92847 whole entry): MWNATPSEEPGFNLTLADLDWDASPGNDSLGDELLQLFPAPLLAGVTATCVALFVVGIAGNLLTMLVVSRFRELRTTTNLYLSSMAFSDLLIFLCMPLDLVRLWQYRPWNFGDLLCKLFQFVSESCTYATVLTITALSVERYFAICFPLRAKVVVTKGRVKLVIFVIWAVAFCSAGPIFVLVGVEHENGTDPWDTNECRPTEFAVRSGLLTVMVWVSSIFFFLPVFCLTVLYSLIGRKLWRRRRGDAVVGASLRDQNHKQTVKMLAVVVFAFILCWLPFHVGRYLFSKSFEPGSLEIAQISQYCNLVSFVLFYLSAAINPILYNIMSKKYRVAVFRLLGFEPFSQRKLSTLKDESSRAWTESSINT
Procedure, shortened: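 Competition binding used membranes from HEK293 cells transiently transfected with GHSR-1a (50 000 cells/tube) and human [125I]-ghrelin(1–28) (15 000 cpm/tube). Test peptide was run at 10−11 to 10−5 M, with incubation for 20 min at 550 rpm. Unbound radioligand was removed and bound activity gamma-counted. Human ghrelin(1–28) served as reference. IC50 came from nonlinear regression; assays were run in triplicate.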

[3] = test system: OVCAR-8 cells stably transfected with GHSR-1a; test: Confocal fluorescence microscopy of OVCAR-8 cells transfected with GHSR-1a; assay type: cell-based; details: 0.1 μM, 1 h, 37 °C
Procedure, shortened: (§1)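 OVCAR-8 cells, either stably transfected with GHSR-1a or parental, were detached with trypsin-free dissociation buffer and seeded at 50 000 cells/well on coverslips. They were cultured overnight in RPMI/10% FBS at 37 °C, 5% CO2. Test compound at 0.1 μM was added in serum-free RPMI for 1 h at 37 °C. Cells were washed three times with PBS, fixed in 4% paraformaldehyde and mounted with DAPI. Confocal settings: ex 559 nm, em 598–698 nm; 40× and 60× objectives.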

[4] = test system: parental OVCAR-8 cells; test: Confocal fluorescence microscopy of parental OVCAR-8 cells; assay type: cell-based; details: low expression of GHSR-1a
Procedure, shortened: as §1

[5] = target: GRPR (Homo sapiens, UniProt P30550); test: Radioligand competitive binding assay, GRPR
Sequence of GRPR (P30550 whole entry): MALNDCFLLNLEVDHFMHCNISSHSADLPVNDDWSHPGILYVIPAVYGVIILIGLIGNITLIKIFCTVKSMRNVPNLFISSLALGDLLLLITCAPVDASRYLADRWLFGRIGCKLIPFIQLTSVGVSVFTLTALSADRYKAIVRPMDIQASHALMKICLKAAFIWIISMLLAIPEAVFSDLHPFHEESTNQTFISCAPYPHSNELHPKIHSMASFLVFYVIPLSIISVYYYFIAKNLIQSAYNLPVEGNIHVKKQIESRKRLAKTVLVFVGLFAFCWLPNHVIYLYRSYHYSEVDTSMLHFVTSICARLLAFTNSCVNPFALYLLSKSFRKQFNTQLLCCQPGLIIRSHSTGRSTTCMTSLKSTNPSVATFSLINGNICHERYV
Procedure, shortened: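 Whole-cell competition binding used PC-3 cells (500 000/vial) grown in F-12K/10% FBS, with [125I]Tyr4-bombesin as radioligand. Test peptide was run at 10−12 to 10−6 M, shaking at 550 rpm for 1 h at 37 °C. Cells were centrifuged, the pellet washed with 50 mM Tris pH 7.4, and bound activity gamma-counted. IC50 came from nonlinear regression; assays were run in triplicate.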

[6] = test system: PC-3 cells; test: Confocal fluorescence microscopy of PC-3 cells; assay type: cell-based; details: 0.5 μM, 1 h, 37 °C
Procedure, shortened: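 PC-3 cells, with native GRPR, were detached with trypsin-free dissociation buffer and seeded at 50 000 cells/well on coverslips. They were cultured overnight in F-12K/10% FBS at 37 °C, 5% CO2. Test compound at 0.5 μM was added in serum-free F-12K for 1 h at 37 °C, alone or with a 10-fold molar excess of the unlabelled parent peptide as blocker. Cells were PBS-washed three times, fixed in 4% paraformaldehyde and mounted with DAPI. Confocal settings: ex 559 nm, em 605–705 nm.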

[7] = test system: GRPR in PC-3 cells; test: Blocking study in PC-3 cells with parent peptide 3; assay type: cell-based; details: 0.5 μM 7, 1 h, 37 °C; 10-fold molar excess of 3

| SMILES | λem (emission maximum) [1] [nm] | λabs (absorption maximum) [1] [nm] | ΦF (fluorescence quantum yield) [1] [%] | IC50 [2] [nM] | receptor affinity relative to parent peptide (in words) ([2]; vs parent peptide 2, GHSR-1a) | specific binding for GHSR-1a by confocal fluorescence microscopy [3] | cellular uptake (red emission) [4] | ε (molar extinction coefficient) ([1]; slope of absorbance against concentration, seven solutions) | IC50 [5] [nM] | receptor affinity relative to parent peptide (in words) ([5]; vs parent peptide 3, GRPR) | specific binding for GRPR by confocal fluorescence microscopy [6] | displacement by parent peptide 3 [7] |
| --- | --- | --- | --- | --- | --- | --- | --- | --- | --- | --- | --- | --- |
| CCCCCCCC(=O)NC[C@H](NC(=O)[C@H](CO)NC(=O)CN)C(=O)N[C@@H](Cc1ccccc1)C(=O)N[C@@H](CC(C)C)C(=O)N[C@@H](CO)C(=O)N1CCC[C@H]1C(=O)N[C@H](C(=O)N[C@@H](CCCCn1cc(-c2ccc(N3N=C(C#N)N=[N+](c4ccc(OC)cc4)[B-]3(F)F)cc2)nn1)C(N)=O)[C@@H](C)O [Compound 5, [Dpr(octanoyl)^3,Thr^8,Lys(triazole-formazanate)^9]ghrelin(1–9)] (H-GS[Dap](Octanoyl)FLSPT[X2]-NH2; N-terminus assumed) | 688 | 560 | 21 | 89 | decrease in receptor affinity | specific binding of 5 for GHSR-1a | minimal uptake of 5 |  |  |  |  |  |
| CCCC[C@H](NC(=O)[C@H](Cc1ccccc1)NC(=O)[C@H](Cc1c[nH]cn1)NC(=O)CCNC(=O)[C@@H](NC(=O)[C@H](C)NC(=O)[C@H](Cc1c[nH]c2ccccc12)NC(=O)[C@H](CCC(N)=O)NC(=O)[C@@H](Cc1ccccc1)NC(=O)COCC(=O)NCCOCCOCCOCCOCCOCCOCCOCCOCCn1cc(-c2ccc([N+]3=NC(C#N)=NN(c4ccc(OC)cc4)[B-]3(F)F)cc2)nn1)C(C)C)C(N)=O [Compound 7] (HELM PEPTIDE1{[COc1ccc(N2N=C(C#N)N=[N+](c3ccc(-c4cn(CCOCCOCCOCCOCCOCCOCCOCCOCCNC(=O)COCC(=O)[*:2])nn4)cc3)[B-]2(F)F)cc1].[dF].Q.W.A.V.[bAla].H.F.[Nle].[am]}$$$$V2.0) | 690 | 555 | 12 |  |  |  |  | 31 900 M^−1 cm^−1 | 16.3 | decrease in receptor affinity | analogue 7 for GRPR was demonstrated; also recorded: specific binding of analogue 7 to GRPR | displacement of 7 by 10-fold molar excess of 3 |
